The chains are these.
B1: tRNA (parent)
chain: GUUCCGUUGGCGUAAUGGUAACGCGUCUCCCUCCUAAGGAGAAGACUGCGGGUUCGAGUCCCGUACGGAACG

Variants at the floor of the assay were thinned out.

The variants in this series derive from B1. As to the kind of experiment: yeast fitness relative to wild type (ratio to wild type); higher = fitter; tRNA-Arg(CCU), competitive growth, 37 C, YPD. The method, boiled down:
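Changes in genotype frequencies gave Darwinian fitness relative to wild type. Frequencies were read by 100-nucleotide paired-end sequencing of gene amplicons before and after pooled Saccharomyces cerevisiae strains, carrying tRNA-Arg(CCU) gene variants at the native locus, were competed in YPD at 37°C for 24 hours in six replicates. A genotype was kept only with ≥ 100 starting reads, and estimates < 0.5 were set to 0.5.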
In the case of GUUCCGUUGGCGUAAUGGUAACGCGUCUCCCUCCUAAGGAGAAGACUGAGGGUUCAUGUCCCGUACGGAACG, the yeast fitness is no more than 0.5.

With GUUCCGUUGGCGCGAUGGUAACGCGUCUCCCUCCUAAGGAGCAGACUGCGGGUUCGAGUCGUGUACGGAACG, the yeast fitness was no more than 0.5.

GUUCCGUUGGCGUAAUGGUAACGCGUCUCCCUCCUAGCGAGAAGACUGCGGAUUCGAGUCUCGUACGGAACG: the yeast fitness worked out at 0.653. As for GUUACGUUGGCGUAAUAGUAACGGGUCUCCCUCCUAAGGAGAAGACUGCGGGUUCGAGUCCCCUACGGAACG, the yeast fitness came out at 0.64. Turning to GAUCCGUUGGCGUAAUGGUAACGCGUCUACCUCCUAAGGAGAAGUCUGCGGGUUCGAGUCCCGUACGCAACG, the yeast fitness is no more than 0.5.

Regarding GUUCCGUUGGCGUAAUGGUAACGCGUCUCCCUCCUAAGGAGAAGACUGCGGGUUCGAGGGCCGUACGGAACG, the yeast fitness came out at 0.638.

GUUCCGUUGGCCUAAUGGUAACGCGUCUCCCUCCUAAGGAGAAGACUGCGGGUUUGAGUCGCGUACGGAACG: the yeast fitness is no more than 0.5. Next, GUUCCGUUGGCGUAAUGGUGACGCGUCUACCUCCUAAGGUGAAGACUGCGGGUUCGAGUCCGGUACGGAACG: no more than 0.5.

As for GUUCCGUUGGCGUAAUGGUAGCGCGUCUCCCUCCUAGGGAGAAGACUGCGGGUUCGAGUGCCGUACGGAACG, the yeast fitness is no more than 0.5. As for GUUUCGUUGGCGUAAUGGUAAGGCGUCUCCCUCCUAAGGAGAAGACUACGGGUUCGAGUGCCGUACGGAACG, the yeast fitness was no more than 0.5. GUUCCGUUGGCGUAAUGGUAAAGCGUCUCCCUCCUAAGCAGAUGACUGCGGGCACGAGUCCCGUACGGAACG: the yeast fitness was no more than 0.5. As for GUUCUGUUGGCGUAAUGGUAACGCGUCUCCCUCCUAAGGAGAAGACUGCGGGUUCGACCCCCGUACGGAGCG, the yeast fitness was no more than 0.5. Take GUUCUGUUGGCGUCAUGGUAACGCGUCUCCCUCCUAAGGAGAAGAAUGCGGGUUCGAGUCCCCUACGGUACG: the yeast fitness was no more than 0.5.

For the variant GUUCCGUUGGCGUAAUCGUAACGCGUCUUCCUCCUAAGGAGAAGACUGCGGGUUCGAGUCCCGUACGGAACG, the yeast fitness turned out to be 0.545. Consider GUUCCGUUGGCGUAAUGGUAACGCGUCUCCCUCCUAAGGAGAAGACCGCGGGUUCGAGCCCCGUACGGAACG, for which the yeast fitness is 0.926. The figure for GUUCCGUUGGCGUAAUGGUAACGCGUCUCCCCCCUAACGAGAAGACUGCGGGUUCGAGUCCCGUACGCCACG is 0.589; for GUUCCGUCAGCAUAAUGGUAACGCGUCUCCCUCCUAAGGAGAAGACUGCGGGUUCGAGUCCCGUACGGAACG it is 0.529; for GUUCCGUUGGCGUUAUGGUAACGCGUCUCACUCCUAAGGAGAAGACUGCGGGUUCGAGUCCCGUACGGAACG it is 0.565. Next, GUUCCGUUGGCGUAAUGGUAACGCGUCUCCCUCCUAAAGAGAUGACUGCGGGUUCAAGUCCCGUACGGAACG: 0.596; GCUACGUUGGCGUAAUGGUAACGCGUCUCCCUCAUAAGGAGAGGACUGCGGCUUCGAGUCACGUACGGAACG: no more than 0.5; GUUCCGUUGGCGUAAUGGUAAAGCGUCUUCCUCCUAAGGAGAAGACUGCGGGAUCGAGUCCCGUAUGGAACG: no more than 0.5. As to GUUCCGUUGCCGUAAUGGUGACGUGUCUCCCUCCUAACGAGAAGACUGCGGGUUCCAGUCCCGUAUGGAACG, the yeast fitness was no more than 0.5. Regarding GUUCGGUUGGCGUAAUGGUAACGCGUAUCCCUCCUACGGAGAAGACUGCGGGUUGGAGUCCCGUACGGAACG, the yeast fitness was no more than 0.5. As for GUUCUGUUGGCGUAAUGGUAACGCGUCUCCCUCAUAAGGAGAAGACUGCAGGUUCGAGGCCAGUACGGAACG, the yeast fitness is no more than 0.5. The figure for GUUCCGUUGGCGUCAUGGCAACGCGUCUCCCUGCUAAGGAGAAGACUGCGGGUUCGAGUCCCGUACGGAACG is 0.641. For GUUCCGUUGGCGUCAUGGUAACGCGUCUCCCUCCUAAGGAGAAGACUGAGGGUUCGAUUCCCGUACGGAACG, the yeast fitness was no more than 0.5. The figure for GUUCCGAUGGCGUAAUGGUAACGCGUCUCCCUCCUAAGGAGAAGACUGCGGGUUCAAGUCCCGUACGGAACG is 0.673; for GUUCCGUUGGCGUAAUGGUAACGCGUCUCCCUCCUAAGGAGAAGACUACGGGUUCGCGUCCCGUACGGAACG it is 0.643. Consider GGUCCGUUGGGGUAAUGGUAACGCGUCUCCCUCCUAACGAGAAAACUGCGGGUUCGAGUCCUGCACGGAACG, for which the yeast fitness was no more than 0.5.

As for GUUCCGUUGGCGUAAUGGUAACGCGACUCCCUCUUAAGGAGAAGACUGGGGGUUCGAGUCCCGUACGGAACG, the yeast fitness was no more than 0.5.

On to GUUCCGUUGGCGCAAGGGUAACGCGUCUCCCUCCUAAGGAGAAGACUGGGGGUUCGAGUCCCGUACGGAACG, for which the yeast fitness was 0.617.

GUUCCGUCGGCGUAAUGAUAACCCGUCUCCGUCCUAACGAAAAGACUGCGGGUUCGAGUCCCGUACGGAACG: the yeast fitness is 0.635. On to GUUCCGCAGGCGUAAUGGUGACGGGUCUCCCUCCUAAGGAGAAGACUGCGGGUUCGAGUCCCGCACGGAACG, for which the yeast fitness was no more than 0.5. Next, GUUCCGUGGGCGUAAUGGUAACGCGUCUCCCUCCUAAGGAGAAGACUGCCGGUUCGAGUCCCGUACGGAACG: no more than 0.5.

Regarding GUUCCGAUGGCGUAAUGGUAACGCGCCUCCCUCCUAAGGAGAAGACUGCGGGUUCGAGUCCCGAACGGAACG, the yeast fitness is no more than 0.5.

Take GUUCCGUUGGCGUAAUGGUAACGCGUCUCCCUCCUAAGGAGAAGACUGCGGGUUGGAGUACCGUACGGAACG: the yeast fitness was determined as 0.536. For GUUACGUUGGCGUAAUGGUAAUGAGUCUACCUCCUCAGGAGAAGACUGCGGGUUCGAGUCCCGUACGGAACG, the yeast fitness was determined as 0.518. Turning to GUUCCGUUGGCGUAAUGGUUACGCGUCUCCCUCCUAACGAGAAGACUGCGGGUUCGAGUCCCGUGCGGAACG, the yeast fitness is no more than 0.5.

These data come from the RNAGym collection of RNA variant scans (doi:10.1126/science.aae0568).
